Assay [1] is described as follows: Inhibition of Escherichia coli K-12 beta-lactamase OXA1 assessed as inhibition of nitrocefin hydrolysis pre-incubated for 5 mins by microtiter plate assay.
Another assay addresses Beta-lactamase TEM (Escherichia coli, UniProt P62593). Put plainly: Inhibition of Escherichia coli JT4 beta-lactamase TEM1 assessed as inhibition of nitrocefin hydrolysis preincubated for 5 mins by microtiter plate assay. The procedure, abridged:
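Inhibitor was pre-incubated with enzyme for 5 min at 37° before each determination. Enzyme classification follows Bush.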

A further assay concerns Bacillus subtilis. Put plainly: Antimicrobial activity against Bacillus subtilis ATCC 6633 by microtiter method. It counts as functional. Summed up:
(§1)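 Broth microdilution MIC in Oxoid nutrient broth No. 2. Inoculum was a 1/500 dilution of an overnight broth culture, and plates were incubated overnight at 37°.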

In assay [2] the test system is Staphylococcus aureus. Put plainly: Antimicrobial activity against Staphylococcus aureus Russell by microtiter method. It counts as functional. Summed up: as §1
The subject of assay [3] is Staphylococcus aureus. Description: Antimicrobial activity against Staphylococcus aureus Smith by microtiter method. It counts as functional. Summed up: as §1
The target in assay [4] is Beta-lactamase (Enterobacter cloacae, UniProt P05364). Description: Inhibition of Enterobacter cloacae P99 beta-lactamase assessed as inhibition of nitrocefin hydrolysis pre-incubated for 5 mins by microtiter plate assay.
The subject of a further assay is Streptococcus pneumoniae. Put plainly: Antimicrobial activity against Streptococcus pneumoniae PU7 after overnight incubation by Todd Hewitt broth dilution method. It counts as functional. The procedure, abridged:
(§2)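 Broth microdilution MIC in Todd Hewitt broth. Inoculum was a 1/500 dilution of an overnight broth culture, and plates were incubated overnight at 37°.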

Assay [5] addresses Beta-lactamase (Staphylococcus aureus) (UniProt P00807). Put plainly: Inhibition of Staphylococcus aureus Russell beta-lactamase assessed as inhibition of nitrocefin hydrolysis up to 567 ug/ml pre-incubated for 5 mins by microtiter plate assay. The procedure, abridged: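 Inhibitor was pre-incubated with the enzyme for 5 min at 37°, then hydrolysis of 200 µM nitrocefin was read on a microtiter plate reader. Inhibitor was tested at concentrations up to 567 µg/ml.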

The next assay deals with Pseudomonas aeruginosa. Put plainly: Antimicrobial activity against Pseudomonas aeruginosa 1771P by microtiter method. It counts as functional. Summed up: as §1
For assay [6], the target named is Beta-lactamase (Pseudomonas aeruginosa (strain ATCC 15692 / PAO1 / 1C / PRS 101 / LMG12228), UniProt P24735). Description: Inhibition of Pseudomonas aeruginosa A beta-lactamase assessed as inhibition of nitrocefin hydrolysis preincubated for 5 mins by microtiter plate assay.
Assay [7] has as its system Staphylococcus aureus. Put plainly: Antimicrobial activity against Staphylococcus aureus Oxford by microtiter method. It counts as functional. The procedure, abridged:
as §1

A further assay deals with Klebsiella pneumoniae. Put plainly: Antimicrobial activity against Klebsiella pneumoniae A by microtiter method. It counts as functional. Summed up:
as §1

For assay [8], the target named is T1, Beta-lactamase (Proteus mirabilis, UniProt P30897).
T1 sequence (P30897 whole entry): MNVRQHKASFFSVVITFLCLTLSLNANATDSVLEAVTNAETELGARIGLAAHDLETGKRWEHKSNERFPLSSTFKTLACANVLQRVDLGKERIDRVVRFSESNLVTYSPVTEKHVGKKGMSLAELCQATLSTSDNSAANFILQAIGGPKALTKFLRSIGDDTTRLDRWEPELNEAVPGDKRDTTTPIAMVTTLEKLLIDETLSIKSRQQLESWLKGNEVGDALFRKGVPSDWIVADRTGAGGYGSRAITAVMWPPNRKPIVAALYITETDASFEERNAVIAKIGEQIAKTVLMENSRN
Put plainly: Inhibition of Proteus mirabilis C889 beta-lactamase assessed as inhibition of nitrocefin hydrolysis preincubated for 5 mins by microtiter plate assay.

Assay [9] concerns Staphylococcus epidermidis. Description: Antimicrobial activity against Staphylococcus epidermidis NCTC 11047 by microtiter method. It counts as functional. Summed up: as §1
The subject of the next assay is Streptococcus pyogenes. Description: Antimicrobial activity against Streptococcus pyogenes CN 10 after overnight incubation by Todd Hewitt broth dilution method. It counts as functional. The procedure, abridged:
as §2

A short description of assay [10]: Inhibition of Escherichia coli K-12 beta-lactamase PSE-4 assessed as inhibition of nitrocefin hydrolysis preincubated for 5 mins by microtiter plate assay.
Assay [11] relates to Staphylococcus saprophyticus. Description: Antimicrobial activity against Staphylococcus saprophyticus Fl2 by microtiter method. It counts as functional. The procedure, abridged: as §1
Another assay relates to Serratia marcescens. Description: Antimicrobial activity against Serratia marcescens US32 by microtiter method. It counts as functional. The procedure, abridged: as §1
Another assay concerns Enterobacter cloacae. Description: Antimicrobial activity against Enterobacter cloacae N1 by microtiter method. It counts as functional. The procedure, abridged:
as §1

The subject of a further assay is Proteus mirabilis. Description: Antimicrobial activity against Proteus mirabilis C977 by microtiter method. It counts as functional. The procedure, abridged:
as §1

For a further assay, the system named is Escherichia coli. Description: Antimicrobial activity against Escherichia coli NCTC-10418 by microtiter method. It counts as functional. The procedure, abridged:
as §1

Another assay has as its system Enterococcus faecalis. Put plainly: Antimicrobial activity against Streptococcus faecalis 1 by microtiter method. It counts as functional. The procedure, abridged:
as §1

We go through two compounds from ChEMBL document CHEMBL1149069, “SB-202742, a novel beta-lactamase inhibitor isolated from Spondias mombin” (J Nat Prod, 1994).

In brackets after ≈: the same amount, converted by molar mass. Activity calls are given as the source filed them. No cut-off for these calls is given here.

Chain of Beta-lactamase (Enterobacter cloacae, UniProt P05364) (P05364 whole entry): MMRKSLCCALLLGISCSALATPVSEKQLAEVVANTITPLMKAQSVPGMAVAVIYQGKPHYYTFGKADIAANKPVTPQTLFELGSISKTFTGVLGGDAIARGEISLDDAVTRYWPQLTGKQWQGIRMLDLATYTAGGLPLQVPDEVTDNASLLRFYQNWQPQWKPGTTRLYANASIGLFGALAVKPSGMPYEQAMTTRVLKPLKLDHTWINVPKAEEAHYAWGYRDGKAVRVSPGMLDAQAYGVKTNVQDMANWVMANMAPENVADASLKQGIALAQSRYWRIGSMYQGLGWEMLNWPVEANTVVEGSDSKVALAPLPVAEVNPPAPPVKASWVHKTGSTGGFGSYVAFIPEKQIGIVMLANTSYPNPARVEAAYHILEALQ
Chain of Beta-lactamase TEM (P62593 whole entry): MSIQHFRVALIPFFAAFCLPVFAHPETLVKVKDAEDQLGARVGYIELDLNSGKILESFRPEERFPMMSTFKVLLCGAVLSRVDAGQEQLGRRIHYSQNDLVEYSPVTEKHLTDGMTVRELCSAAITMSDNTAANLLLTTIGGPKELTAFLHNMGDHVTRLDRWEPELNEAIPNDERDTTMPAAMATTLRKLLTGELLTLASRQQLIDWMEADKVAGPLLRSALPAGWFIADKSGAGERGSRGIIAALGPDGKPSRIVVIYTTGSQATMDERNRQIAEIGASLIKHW
Chain of Beta-lactamase (Pseudomonas aeruginosa (strain ATCC 15692 / PAO1 / 1C / PRS 101 / LMG12228), UniProt P24735) (P24735 whole entry): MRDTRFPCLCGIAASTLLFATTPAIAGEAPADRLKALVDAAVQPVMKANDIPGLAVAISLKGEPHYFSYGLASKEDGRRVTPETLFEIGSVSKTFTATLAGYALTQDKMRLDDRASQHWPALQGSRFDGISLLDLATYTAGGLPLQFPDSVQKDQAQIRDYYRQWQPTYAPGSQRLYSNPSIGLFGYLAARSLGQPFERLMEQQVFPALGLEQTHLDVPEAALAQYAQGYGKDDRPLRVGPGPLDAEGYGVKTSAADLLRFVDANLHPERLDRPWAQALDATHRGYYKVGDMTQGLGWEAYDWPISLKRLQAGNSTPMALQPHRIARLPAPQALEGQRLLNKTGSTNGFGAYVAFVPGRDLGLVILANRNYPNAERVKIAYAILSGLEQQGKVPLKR
Chain of Beta-lactamase (Staphylococcus aureus) (P00807 whole entry): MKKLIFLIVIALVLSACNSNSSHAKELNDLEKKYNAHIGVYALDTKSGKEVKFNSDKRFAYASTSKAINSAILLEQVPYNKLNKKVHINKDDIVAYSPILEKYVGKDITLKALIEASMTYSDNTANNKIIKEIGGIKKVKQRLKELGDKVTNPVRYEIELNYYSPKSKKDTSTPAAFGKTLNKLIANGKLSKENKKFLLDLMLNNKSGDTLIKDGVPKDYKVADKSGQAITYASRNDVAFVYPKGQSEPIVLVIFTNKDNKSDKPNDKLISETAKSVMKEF

For the compound `O=C(O)[C@H]1/C(=C/CO)O[C@@H]2CC(=O)N21` [CLAVULANIC ACID], in assay [1], the IC50 was 0.35 mg/L (≈ 1.76 µM).

Consider `CC/C=C\C/C=C\C/C=C\CCCCCCCc1cccc(O)c1C(=O)O`, for which the IC50 was 13.5 µM on Beta-lactamase TEM; 44.5 µM on Beta-lactamase [4]; 109 µM at Beta-lactamase [6]; 300 µM at Beta-lactamase [8]; 79.7 mg/L (≈ 215 µM) in [1]; 10.1 mg/L (≈ 27.3 µM) in assay [10]. Further, the MIC in the assay on Bacillus subtilis is 4 mg/L (≈ 10.8 µM); against Staphylococcus aureus [2], 32 mg/L (≈ 86.4 µM); against Staphylococcus aureus [3], 2 mg/L (≈ 5.4 µM); in the assay on Streptococcus pneumoniae it was 2 mg/L (≈ 5.4 µM); against Pseudomonas aeruginosa, more than 256 mg/L; in the assay with Staphylococcus aureus [7] it was 8 mg/L (≈ 21.6 µM). The MIC is more than 256 mg/L in the assay on Klebsiella pneumoniae; 2 mg/L (≈ 5.4 µM) in [9]; 2 mg/L (≈ 5.4 µM) against Streptococcus pyogenes; 2 mg/L (≈ 5.4 µM) in assay [11]; more than 256 mg/L in the assay with Serratia marcescens; more than 256 mg/L against Enterobacter cloacae. In addition, the figures for the MIC against Proteus mirabilis, with Escherichia coli and with Enterococcus faecalis were more than 256 mg/L, more than 256 mg/L and 0.25 mg/L (≈ 0.675 µM), respectively. Also, the result in assay [5] was inactive.
